Experimental data from ChEMBL document CHEMBL4130442, “Design, synthesis and structure-activity relationship studies of a focused library of pyrimidine moiety with anti-proliferative and anti-metastasis activities in triple negative breast cancer” (Eur J Med Chem, 2017).

Tests used:
MCF7 = experiment: Antiproliferative activity against human MCF7 cells incubated for 24 hrs by MTT assay; format: functional, cell-based; conditions: MCF7, 24 h
MDA-MB-231 [1] = experiment: Induction of autophagy in human MDA-MB-231 cells assessed as change in p62 protein level at 10 uM incubated for 24 hrs by Western blot method relative to untreated control; format: functional
Procedure, shortened: (§1)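 MDA-MB-231 cells were exposed for 24 h. Adherent and floating cells were pooled and lysed for 1 h at 4 °C in 50 mM Hepes pH 7.4 with 1% Triton X-100, orthovanadate, NaF, EDTA, PMSF, aprotinin and leupeptin. After 12,000 rpm clearing, equal protein was run on 10-15% SDS-PAGE and blotted to PVDF. Detection used HRP-ECL, with β-actin as loading control and densitometric quantification.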

MDA-MB-231 [2] = experiment: Induction of autophagy in human MDA-MB-231 cells assessed as change in Beclin-1 protein level at 10 uM incubated for 24 hrs by Western blot method relative to untreated control; format: functional; procedure, shortened: as §1
MDA-MB-231 [3] = experiment: Induction of apoptosis in human MDA-MB-231 cells assessed as change in cleaved PARP protein level at 5 uM incubated for 24 hrs by Western blot method relative to untreated control; format: functional; procedure, shortened: as §1
[4] = target: T1, Platelet-derived growth factor receptor beta (Homo sapiens, UniProt P09619); experiment: Inhibition of PDGFRbeta in human MDA-MB-231 cells assessed as Akt Ser473 phosphorylation level at 10 uM incubated for 24 hrs by Western blot relative to untreated control; format: cell-based
T1 sequence (P09619 whole entry): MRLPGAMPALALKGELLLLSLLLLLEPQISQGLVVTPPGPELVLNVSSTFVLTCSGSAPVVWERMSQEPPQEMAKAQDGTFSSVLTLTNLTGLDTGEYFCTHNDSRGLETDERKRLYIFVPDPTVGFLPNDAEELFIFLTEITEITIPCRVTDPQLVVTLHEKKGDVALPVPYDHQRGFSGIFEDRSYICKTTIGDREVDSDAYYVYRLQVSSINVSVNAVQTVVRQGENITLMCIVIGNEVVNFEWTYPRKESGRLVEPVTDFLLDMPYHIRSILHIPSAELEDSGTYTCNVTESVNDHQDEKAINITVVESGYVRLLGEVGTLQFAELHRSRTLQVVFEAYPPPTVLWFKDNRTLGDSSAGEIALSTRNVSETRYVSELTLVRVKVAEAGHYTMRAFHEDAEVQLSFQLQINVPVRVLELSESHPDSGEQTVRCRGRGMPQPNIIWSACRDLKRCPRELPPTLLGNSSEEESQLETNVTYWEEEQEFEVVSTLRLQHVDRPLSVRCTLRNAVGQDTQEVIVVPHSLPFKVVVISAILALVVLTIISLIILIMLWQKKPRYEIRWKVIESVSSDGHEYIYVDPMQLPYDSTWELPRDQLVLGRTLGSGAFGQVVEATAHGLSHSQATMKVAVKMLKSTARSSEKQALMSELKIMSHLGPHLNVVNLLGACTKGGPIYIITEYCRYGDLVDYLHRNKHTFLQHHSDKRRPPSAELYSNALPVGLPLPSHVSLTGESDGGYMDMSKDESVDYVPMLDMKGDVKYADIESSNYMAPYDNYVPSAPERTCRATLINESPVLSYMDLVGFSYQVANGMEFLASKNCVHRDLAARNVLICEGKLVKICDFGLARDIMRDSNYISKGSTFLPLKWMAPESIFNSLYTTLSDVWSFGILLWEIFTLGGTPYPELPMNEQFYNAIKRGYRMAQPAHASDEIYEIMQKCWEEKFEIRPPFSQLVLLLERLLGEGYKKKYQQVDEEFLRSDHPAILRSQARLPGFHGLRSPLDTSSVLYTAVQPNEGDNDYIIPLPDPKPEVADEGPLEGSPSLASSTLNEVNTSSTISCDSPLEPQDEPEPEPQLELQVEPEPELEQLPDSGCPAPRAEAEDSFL
Procedure, shortened: (§2)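 Cells were treated 24 h at several concentrations. Pooled adherent and floating cells were lysed in Hepes 50 mM pH 7.4 / 1% Triton X-100 buffer with vanadate, NaF, EDTA, PMSF, aprotinin and leupeptin. Equal protein was run on 10-15% SDS-PAGE and blotted to PVDF. PDGFR-β-AKT-ULK1 pathway phospho-proteins were probed and detected by ECL, with β-actin as loading control.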

[5] = target: T1, Platelet-derived growth factor receptor beta; experiment: Inhibition of PDGFRbeta in human MDA-MB-231 cells assessed as mTOR Ser2448 phosphorylation level at 10 uM incubated for 24 hrs by Western blot relative to untreated control; format: cell-based; procedure, shortened: as §2
[6] = target: T1, Platelet-derived growth factor receptor beta; experiment: Inhibition of PDGFRbeta in human MDA-MB-231 cells assessed as ULK Ser317 phosphorylation level at 10 uM incubated for 24 hrs by Western blot relative to untreated control; format: cell-based; procedure, shortened: as §2
[7] = target: T1, Platelet-derived growth factor receptor beta; experiment: Inhibition of PDGFRbeta in human MDA-MB-231 cells assessed as ULK Ser555 phosphorylation level at 5 uM incubated for 24 hrs by Western blot relative to untreated control; format: cell-based; procedure, shortened: as §2
[8] = target: T1, Platelet-derived growth factor receptor beta; experiment: Inhibition of PDGFRbeta in human MDA-MB-231 cells assessed as ULK Ser555 phosphorylation level at 10 uM incubated for 24 hrs by Western blot relative to untreated control; format: cell-based; procedure, shortened: as §2
MDA-MB-231 [9] = experiment: Effect on total PDGFRbeta protein level in human MDA-MB-231 cells at 2.5 uM incubated for 24 hrs by Western blot relative to untreated control; format: ADME, cell-based; conditions: mda-mb-231, 24 h; procedure, shortened: as §1
MDA-MB-231 [10] = experiment: Effect on total mTOR protein level in human MDA-MB-231 cells at 10 uM incubated for 24 hrs by Western blot relative to untreated control; format: ADME, cell-based; conditions: mda-mb-231, 24 h; procedure, shortened: as §1
MDA-MB-231 [11] = experiment: Effect on total ULK1 protein level in human MDA-MB-231 cells at 5 uM incubated for 24 hrs by Western blot relative to untreated control; format: ADME, cell-based; conditions: mda-mb-231, 24 h; procedure, shortened: as §1
[12] = target: T1, Platelet-derived growth factor receptor beta; experiment: Inhibition of PDGFRbeta in human MDA-MB-231 cells assessed as Akt Thr305 phosphorylation level at 2.5 uM incubated for 24 hrs in presence of PDGFRbeta siRNA by Western blot relative to untreated control; format: cell-based
Procedure, shortened: (§3)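 Cells were transfected with control or PDGFR-β siRNA, then treated with 2.5 μM compound for 24 h. PDGFR-β-AKT-ULK1 pathway phospho-proteins were assessed by western blot: lysis in Hepes pH 7.4 / Triton buffer, 10-15% SDS-PAGE, PVDF, ECL detection, β-actin as loading control.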

[13] = target: T1, Platelet-derived growth factor receptor beta; experiment: Inhibition of PDGFRbeta in human MDA-MB-231 cells assessed as mTOR Ser2448 phosphorylation level at 2.5 uM incubated for 24 hrs in presence of control siRNA by Western blot relative to untreated control; format: cell-based; procedure, shortened: as §3
[14] = target: T1, Platelet-derived growth factor receptor beta; experiment: Inhibition of PDGFRbeta in human MDA-MB-231 cells assessed as ULK Ser317 phosphorylation level at 2.5 uM incubated for 24 hrs in presence of control siRNA by Western blot relative to untreated control; format: cell-based; procedure, shortened: as §3
[15] = target: T1, Platelet-derived growth factor receptor beta; experiment: Inhibition of PDGFRbeta in human MDA-MB-231 cells assessed as ULK Ser555 phosphorylation level at 2.5 uM incubated for 24 hrs in presence of PDGFRbeta siRNA by Western blot relative to untreated control; format: cell-based; procedure, shortened: as §3
MDA-MB-231 [16] = experiment: Effect on total Ras protein level in human MDA-MB-231 cells at 2.5 uM incubated for 24 hrs in presence of PDGFRbeta siRNA by Western blot relative to untreated control; format: cell-based; conditions: mda-mb-231, 24 h
MDA-MB-231 [17] = experiment: Effect on total MEK1/2 protein level in human MDA-MB-231 cells at 5 uM incubated for 24 hrs in presence of PDGFRbeta siRNA by Western blot relative to untreated control; format: cell-based; conditions: mda-mb-231, 24 h
MDA-MB-231 [18] = experiment: Effect on total ERK1/2 protein level in human MDA-MB-231 cells at 5 uM incubated for 24 hrs in presence of PDGFRbeta siRNA by Western blot relative to untreated control; format: cell-based; conditions: mda-mb-231, 24 h
[19] = target: T1, Platelet-derived growth factor receptor beta; experiment: Inhibition of PDGFRbeta in human MDA-MB-231 cells assessed as C-Raf Ser259 phosphorylation level at 5 uM incubated for 24 hrs in presence of PDGFRbeta siRNA by Western blot relative to untreated control; format: cell-based
[20] = target: T1, Platelet-derived growth factor receptor beta; experiment: Inhibition of PDGFRbeta in human MDA-MB-231 cells assessed as C-Raf Ser259 phosphorylation level at 10 uM incubated for 24 hrs in presence of PDGFRbeta siRNA by Western blot relative to untreated control; format: cell-based
[21] = target: T1, Platelet-derived growth factor receptor beta; experiment: Inhibition of PDGFRbeta in human MDA-MB-231 cells assessed as C-Raf Ser338 phosphorylation level at 5 uM incubated for 24 hrs in presence of PDGFRbeta siRNA by Western blot relative to untreated control; format: cell-based
[22] = target: T2, Dual specificity mitogen-activated protein kinase kinase; MEK1/2 (Homo sapiens) (UniProt P36507+Q02750); experiment: Inhibition of MEK1/2 in human MDA-MB-231 cells assessed as MEK1/2 Ser217/221 phosphorylation level at 2.5 uM incubated for 24 hrs in presence of PDGFRbeta siRNA by Western blot relative to untreated control; format: cell-based
T2 sequence (P36507 whole entry, looked up): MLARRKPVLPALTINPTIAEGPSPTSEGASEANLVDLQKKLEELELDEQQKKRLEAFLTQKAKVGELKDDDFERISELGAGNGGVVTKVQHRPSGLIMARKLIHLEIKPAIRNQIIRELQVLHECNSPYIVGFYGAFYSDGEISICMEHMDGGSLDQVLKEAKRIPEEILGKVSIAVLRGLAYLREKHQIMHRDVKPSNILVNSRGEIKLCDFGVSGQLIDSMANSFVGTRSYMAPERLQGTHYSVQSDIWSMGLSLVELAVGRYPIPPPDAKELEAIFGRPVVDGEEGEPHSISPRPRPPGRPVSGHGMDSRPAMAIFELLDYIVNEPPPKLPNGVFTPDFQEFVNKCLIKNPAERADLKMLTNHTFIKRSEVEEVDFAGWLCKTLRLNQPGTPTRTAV
T2 sequence (Q02750 whole entry, looked up): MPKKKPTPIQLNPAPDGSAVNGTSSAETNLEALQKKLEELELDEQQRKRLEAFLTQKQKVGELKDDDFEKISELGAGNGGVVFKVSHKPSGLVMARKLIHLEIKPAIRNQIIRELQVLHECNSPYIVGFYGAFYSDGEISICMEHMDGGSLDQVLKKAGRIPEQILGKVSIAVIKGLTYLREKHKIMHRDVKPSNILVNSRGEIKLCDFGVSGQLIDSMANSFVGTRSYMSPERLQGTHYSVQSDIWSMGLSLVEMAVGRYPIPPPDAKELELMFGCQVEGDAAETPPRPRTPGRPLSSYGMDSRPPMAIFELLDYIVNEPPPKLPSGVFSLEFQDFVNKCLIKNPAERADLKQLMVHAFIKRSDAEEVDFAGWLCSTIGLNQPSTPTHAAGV

[23] = target: T2, Dual specificity mitogen-activated protein kinase kinase; MEK1/2 (Homo sapiens); experiment: Inhibition of MEK1/2 in human MDA-MB-231 cells assessed as MEK1/2 Ser217/221 phosphorylation level at 5 uM incubated for 24 hrs in presence of PDGFRbeta siRNA by Western blot relative to untreated control; format: cell-based
[24] = target: Mitogen-activated protein kinase; ERK1/ERK2 (Homo sapiens) (UniProt P27361+P28482); experiment: Inhibition of ERK1/2 in human MDA-MB-231 cells assessed as ERK1/2 Thr202/Tyr204 phosphorylation level at 5 uM incubated for 24 hrs in presence of PDGFRbeta siRNA by Western blot relative to untreated control; format: cell-based
Mitogen-activated protein kinase; ERK1/ERK2 (Homo sapiens), sequence (P27361 whole entry, looked up): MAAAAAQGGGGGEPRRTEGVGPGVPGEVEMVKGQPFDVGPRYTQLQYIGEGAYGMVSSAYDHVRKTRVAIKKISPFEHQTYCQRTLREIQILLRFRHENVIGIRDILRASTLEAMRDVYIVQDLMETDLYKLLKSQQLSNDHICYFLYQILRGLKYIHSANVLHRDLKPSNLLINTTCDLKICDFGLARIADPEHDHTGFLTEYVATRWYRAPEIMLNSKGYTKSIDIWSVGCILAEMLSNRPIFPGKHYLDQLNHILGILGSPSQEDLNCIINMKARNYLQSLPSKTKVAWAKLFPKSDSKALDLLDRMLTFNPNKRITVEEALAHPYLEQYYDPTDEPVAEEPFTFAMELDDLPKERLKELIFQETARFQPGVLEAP
Mitogen-activated protein kinase; ERK1/ERK2 (Homo sapiens), sequence (P28482 whole entry, looked up): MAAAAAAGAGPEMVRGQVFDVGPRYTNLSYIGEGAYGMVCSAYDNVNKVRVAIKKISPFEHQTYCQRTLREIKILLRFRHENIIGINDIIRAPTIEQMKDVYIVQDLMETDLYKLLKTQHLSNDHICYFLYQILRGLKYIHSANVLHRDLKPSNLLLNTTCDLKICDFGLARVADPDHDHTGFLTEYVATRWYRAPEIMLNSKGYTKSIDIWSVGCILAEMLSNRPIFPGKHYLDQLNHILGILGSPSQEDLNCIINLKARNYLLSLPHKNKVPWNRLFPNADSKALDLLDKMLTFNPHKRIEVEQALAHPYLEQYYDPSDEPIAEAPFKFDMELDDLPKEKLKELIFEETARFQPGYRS

COc1cccc(Nc2cc(N3CCN(C(=O)Nc4ccc(C(F)(F)F)cc4)CC3)ncn2)c1
IC50 (MCF7): 2160 nM | fold change (FC) (MDA-MB-231 [1]): 0.55 | fold change (FC) (MDA-MB-231 [2]): 3.2 | fold change (FC) (MDA-MB-231 [3]): 0.85 | fold change (FC) [4]: 0.18 | fold change (FC) [5]: 0.16 | fold change (FC) [6]: 3.2 | fold change (FC) [7]: 4.2 | fold change (FC) [8]: 5.6 | fold change (FC) (MDA-MB-231 [9]): 1.8 | fold change (FC) (MDA-MB-231 [10]): 0.45 | fold change (FC) (MDA-MB-231 [11]): 0.91 | fold change (FC) [12]: 0.04 | fold change (FC) [13]: 0.26 | fold change (FC) [14]: 3.21 | fold change (FC) [15]: 3.69 | fold change (FC) (MDA-MB-231 [16]): 1.2 | fold change (FC) (MDA-MB-231 [17]): 1.08 | fold change (FC) (MDA-MB-231 [18]): 2 | fold change (FC) [19]: 1.06 | fold change (FC) [20]: 0.95 | fold change (FC) [21]: 0.78 | fold change (FC) [22]: 1.12 | fold change (FC) [23]: 1.05 | fold change (FC) [24]: 1.86
